Measured values from different studies.
Protocols differ between the studies behind these lines.
Read-out: cell growth or viability

The IC50 of `CC(=O)c1c(C)c2cnc(Nc3ccc(N4CCNCC4)cn3)nc2n(C2CCCC2)c1=O` is reported as 10.8 nM (MB002; 7 days).
The IC50 of `CC(C)C[C@H](NC(=O)[C@H](Cc1ccccc1)NC(=O)c1cnccn1)B(O)O` is reported as 22 nM (NCI-H1563; ATP luminescence).
The GI50 of `COc1ccc(-c2ccc(-c3ccc(C(=N)N)nc3)s2)cc1Cl` is reported as 1820 nM (SK-MEL-5; SRB).
For `CC(=O)Nc1cccc(-n2c(=O)n(C3CC3)c(=O)c3c(Nc4ccc(I)cc4F)n(C)c(=O)c(C)c32)c1`, the viability was 74.2% (Calu-6; resazurin; 6.25 nM; 72 h).
With `O=C(NO)c1ccc(CN(c2cnccn2)c2cnccn2)cc1` the GI50 was greater than 20000 nM (B16-F10).
The GI50 of `CO[C@]1(C(=O)N[C@@H](C)c2ccc(-n3cc(F)cn3)nc2)CC[C@H](c2nc(C)cc(Nc3cc(C)[nH]n3)n2)CC1` is reported as greater than 10000 nM (BT-474; ATP luminescence; 72 h).
For `CCOc1cc(C(C)(C)C)ccc1C1=N[C@@](C)(c2ccc(Cl)cc2)[C@@](C)(c2ccc(Cl)cc2)N1C(=O)N1CCN(CCCS(C)(=O)=O)CC1`, the IC50 was 99.4 nM (MB002; 7 days).
The IC50 of `COc1cc(Nc2nccc(-c3cnn4nc(OC)ccc34)n2)cc(C(F)(F)F)c1` is reported as 190 nM (SK-ES1; ATP luminescence).
`Cc1cc2c(cc1N1C(=O)c3cccc4c(CCCO)ccc(c34)C1=O)n(C)c(=O)n2C` (racemic) has a GI50 of greater than 10000 nM (SW-403; resazurin).
The IC50 of `CC[C@]1(O)C[C@H]2CN(CCc3c([nH]c4ccccc34)[C@@](C(=O)OC)(c3cc4c(cc3OC)N(C=O)[C@H]3[C@@](O)(C(=O)OC)[C@H](OC(C)=O)[C@]5(CC)C=CCN6CC[C@]43[C@@H]65)C2)C1` is reported as 11.2 nM (MB002; 7 days).
The Kb of `CCCCCCCCCC(=O)N[C@@H](Cc1c[nH]c2ccccc12)C(=O)N[C@H](CC(N)=O)C(=O)N[C@@H](CC(=O)O)C(=O)N[C@@H]1C(=O)NCC(=O)N[C@@H](CCCN)C(=O)N[C@@H](CC(=O)O)C(=O)N[C@H](C)C(=O)N[C@@H](CC(=O)O)C(=O)NCC(=O)N[C@H](CO)C(=O)N[C@@H]([C@H](C)CC(=O)O)C(=O)N[C@@H](CC(=O)c2ccccc2N)C(=O)O[C@@H]1C` is reported as greater than 64000 nM (KB 3-1; WST-1).
